# An excerpt weighted towards active compounds, which were near 4% of everything screened.
# TAAR1 agonist: human TAAR1 agonism; 360,000 tested, 0.99% active; activation, % at 3 µM; Q96RJ0; CHO RD-HGA16 TAAR1, Fluo-8 calcium fluorescence; vehicle wells 0%, saturating PEA agonist 100%;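 active = activation above the mean activation of all test compounds in the run plus 3 SD, cut at about 38% in these data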
# Target sequence (Q96RJ0 whole entry, looked up): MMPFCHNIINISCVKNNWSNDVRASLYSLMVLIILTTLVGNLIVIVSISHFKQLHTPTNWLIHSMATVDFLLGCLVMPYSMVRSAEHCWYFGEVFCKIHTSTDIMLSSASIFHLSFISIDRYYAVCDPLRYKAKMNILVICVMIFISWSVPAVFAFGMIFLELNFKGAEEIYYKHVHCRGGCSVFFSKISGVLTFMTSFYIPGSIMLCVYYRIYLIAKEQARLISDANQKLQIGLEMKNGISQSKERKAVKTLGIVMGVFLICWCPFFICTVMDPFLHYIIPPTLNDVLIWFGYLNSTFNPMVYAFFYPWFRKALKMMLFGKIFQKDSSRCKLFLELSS
#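 System: CHO RD-HGA16 cells carrying human TAAR1 plus Gα16; Incubation: 17-24 h seeding, 75 min 37 °C dye, 30 min RT; Measured by: Fluo-8 fluorescence, 5 s baseline then 140 s kinetic read; Control set: DMSO and PEA EC100; Replication: single well for each compound.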
# OX1R antag-1: blocks the human orexin 1 receptor. O43613. OX1R-expressing cells, FRET antagonist read-out. inhibition, % at 6.6 µM. 330,000 tested, 1.8% active. AID 485270; in the data active = inhibition mostly above about 38%, no sharp cut-off; inactive = mostly below about 40%;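 also: 0% = agonist challenge alone and 100% = reference antagonist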
# OX1R antag-2: human HCRTR1 antagonism; O43613; CHO/OX1R cells, Fluo-8 calcium fluorescence, orexin A; inhibition, % at 5 µM; 330,000 tested, 0.43% active; AID 434989;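 active = inhibition above its plate's threshold, mean inhibition of all tested compounds on the plate plus 3 SD, cut at about 37% in these data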;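 also: 0% = orexin A challenge wells and 100% = SB-334867-A antagonist wells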
# TAAR1 antagonist: human TAAR1 antagonism; Q96RJ0; CHO RD-HGA16 TAAR1, Fluo-8 calcium fluorescence, antagonist; 360,000 tested, 1.5% active; AID 624466; inhibition, % at 3 µM;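 active = inhibition above a per-plate cutoff, the mean inhibition of test compounds on that plate plus 3 SD, cut at about 49% in these data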;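 also: 0% = DMSO plus EC80 beta-PEA response and 100% = DMSO alone without agonist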
#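 Material: CHO RD-HGA16 cells bearing hTAAR1; compound dosing: one-point dosing, 3 µM nominal final; schedule: dye loading 75 min at 37 °C, then 30 min room temperature; measured by: calcium fluorescence with Fluo-8; control set: vehicle and agonist controls; replication: n of 1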
# CHO parental Ca: signal in parental CHO cells, OX1R antagonist counter-screen; AID 463079; 330,000 tested, 0.63% active; parental CHO-K1, ATP-induced calcium, Fluo-8 fluorescence; inhibition, % at 5.6 µM;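 active = inhibition above that plate's mean sample inhibition plus 3 SD, cut at about 26% in these data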;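 also: 0% = ATP-challenged DMSO wells and 100% = DMSO wells without ATP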
#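 Test system: untransfected parental CHO cell line; also added: ATP stimulus; dosing: 5.6 µM, single dose; signal: calcium-sensitive Fluo-8 fluorescence; measure: percent inhibition of ATP-evoked calcium rise, normalized to controls; benchmarks: low control ATP plus DMSO, high control DMSO only; replication: one well per compound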
# Active calls of the source: *; x = no result shown.
SMILES,TAAR1 agonist,OX1R antag-1,OX1R antag-2,TAAR1 antagonist,CHO parental Ca
COc1cccc(N(C(=O)c2ccco2)c2nc(-c3sc(NC(=O)c4ccco4)nc3C)cs2)c1,14,15,-32,51*,-12
Cc1cc2c(cc1C)-n1nnnc1C(N1CCCC1)C(=O)N2 (stereo not given),1,x,x,7,x
O=C1c2cccc3cccc(c23)C(=O)N1c1nncs1,1,75*,-25,-18,-12
COc1ccc(/C=C/c2n[nH]c(=O)c(C#N)c2C)cc1,2,43*,-25,-5,-24
COc1ccccc1-c1sc2cc3c(cc2c1C#Cc1cncn1C)OCO3,1,4,-21,7,-10
COc1ccc2nc(NC(=O)c3ccc4ncsc4c3)sc2c1,x,57*,-31,x,-16
N#Cc1nc(-c2cccs2)oc1NCc1ccc(Cl)cc1,15,34,18,50*,3
C[C@@H]1ON(C)[C@H]2C[C@H]3c4[nH]c5cccc(Br)c5c4CCN3C(=O)[C@@H]12,11,x,x,5,x
O=C(c1ccccc1)c1ccc(Cn2cc(-c3ccccc3)nn2)cc1,3,38,-8,37,21
Cc1ccc(C)c(S(=O)(=O)N2CCCCC2CCNC(=O)C(=O)NCCc2ccco2)c1 (stereo not given),3,55*,-2,11,-29
CC(=O)Nc1ccc(N/C(N)=N/c2nc(C)cc(C)n2)cc1,1,8,-18,0,-15
COc1cccc(CNc2nc3cc(-c4ccccc4CO)sc3c(=O)n2C)c1,2,x,x,-7,x
COCCNC(=O)c1cccc2c(-c3cccc(C(N)=O)c3)coc12,0,x,x,-20,x
Cc1cccc(N2CCN(C(=O)C3CCN(c4nnc(-n5cccc5)s4)CC3)CC2C)c1 (stereo not given),7,15,-28,49*,-2
CC(=O)OCCN1C(=O)c2cccc3cc([N+](=O)[O-])cc(c23)C1=O,x,69*,-3,x,-14
COCCCn1c(=NC(=O)c2ccncc2)c(C#N)cc2c(=O)n3cccc(C)c3nc21,9,41*,-15,7,-7
COc1ccc(Br)c(C(=O)OCC(=O)NC2CCCCCC2)c1,0,10,6,-11,4
CC(C)CNC(=S)N1CCN(c2nc3ccccc3s2)CC1,15,14,11,19,72*
Cc1ccc(OCc2cc(C(=O)NCc3cnn(-c4cccc(F)c4)c3)no2)cn1,4,7,-26,2,-35
Cc1cc(N2CCN(C(=O)OC(C)(C)C)C[C@H]2C)ccc1N1CCN(Cc2ccccc2)[C@@H](C)C1,2,x,x,-21,x
Cc1onc(-c2ccccc2Cl)c1C(=O)Nc1ccc(-c2cn3cccnc3n2)cc1,x,46*,5,x,-8
CC(C)Oc1cc(F)ccc1-c1cc(C(=O)Nc2ccccc2)[nH]n1,0,x,x,54*,x
Cc1ccc(C2CC2c2n[nH]c(=S)n2-c2ccc(Cl)cc2)cc1 (stereo not given),15,10,35,12,86*
COc1cc2cc(C(=O)NCCc3c[nH]c4ccccc34)c(N)nc2cc1OC,52*,x,x,70*,x
COc1ccc(CCNC(=O)c2cc(-c3ccccc3O)n[nH]2)cc1OC,24,19,-26,21,-15
SMILES,TAAR1 agonist,OX1R antag-1,OX1R antag-2,TAAR1 antagonist,CHO parental Ca
COc1cccc(C(C(=O)NC2CCCC2)N2CCN(c3cc(C)ccc3C)CC2)c1OC (stereo not given),2,x,x,-41,x
CCOC(=O)c1cnn(-c2ccccc2)c1NC(=O)CN1CCCCC1,1,6,-21,-15,-28
N=c1n(CCN2CCCCC2)c2ccccc2n1CC(=O)c1ccc(Cl)c(Cl)c1,-1,18,-13,-18,-29
O=C(Cc1c(Cl)cccc1Cl)Nc1ccncc1Cl,4,16,-12,-40,-6
Cc1nc2ccccc2c(=O)n1/N=C/c1ccccc1O,-2,16,-17,7,-3
O=C(CN1CCCC1c1cccs1)Nc1cccc(S(=O)(=O)N2CCCC2)c1 (stereo not given),0,32*,5,-4,-13
O=[N+]([O-])c1ccc(N2CCN(c3ccc([N+](=O)[O-])cc3CO)CC2)c(CO)c1,12,16,14,53*,32
COCC(=O)N1CCN(C(=O)C(=O)c2cccc(C(F)(F)F)c2)CC1,5,x,x,-23,x
CCCn1c(=O)c(C(=O)Nc2ncccc2C)c(O)c2ccccc21,40*,13,-10,0,-13
Cc1cccc(NS(=O)(=O)c2ccc(NC(=O)N3CCCCC3)cc2)c1,22,27,-4,26,-1
Cn1c(O)c(N=NC(=O)CNC(=O)c2ccccc2)c2ccccc21,-1,48*,-16,0,-13
CCN1C(=O)[C@@H]2[C@H](C1=O)[C@@H]1C(=O)Nc3ccccc3C(=O)N1[C@@H]2c1ccc(OC)cc1,1,9,-7,17,-8
COc1cccc(N(C(=O)c2snc(C(N)=O)c2N)C(C(=O)NCC2CCCO2)c2ccc(F)cc2)c1 (stereo not given),3,16,-23,10,-25
CCC(C)(C)c1ccc(OCCCC[n+]2cccc(C)c2C)c(C(C)(C)CC)c1,21,9,52*,-16,40*
CCOC(=O)C1CCN(C(=O)C2CCN(c3ncnc4c3nc3n4CCCCC3)CC2)CC1,0,16,-25,-3,-16
O=C1[C@H]2[C@@H](c3ccccc3)N[C@]3(CCCN(Cc4ccc(C(F)(F)F)cc4)C3=O)[C@H]2C(=O)N1Cc1ccccc1,12,x,x,50*,x
C[C@H](CO)NC(=O)c1nc[nH]c1C(=O)N[C@H](C)c1ccccc1,1,x,x,-5,x
CCN(CC)c1ccc(C(=O)OCC(=O)Nc2ccccc2-c2ccccc2)cc1,1,49*,-3,36,67*
CC(C)(C)OC(=O)C[C@H]1C/C=C\C[C@@H](CC(=O)N(CCO)Cc2ccccc2)C(=O)NC[C@H](c2ccccc2)OC1=O,17,12,-14,34,-20
CC(=O)c1c(C)[nH]c(C(=O)CSc2nnc(-c3ccccc3)o2)c1C,33,18,-8,56*,14
COc1cc2c(cc1OC)[C@@H](NC(=O)c1ccncc1)[C@H](C)[C@H]2c1ccccc1,0,x,x,-11,x
COc1ccc(NC(=O)/C(C#N)=C/c2ncc([N+](=O)[O-])n2C)c(OC)c1,1,6,-24,-16,-8
CC(=O)N1CCc2cc(N=NC3=C(O)CC(C)(C)CC3=O)ccc21,2,56*,-5,6,3
COc1cccc(C(=O)NCC2(c3ccc(OC)c(OC)c3)CCCC2)c1,3,5,-32,-24,-15
O=C(O)CSc1c2c(nc3cc(C(=O)Nc4ccc(F)c(Cl)c4)ccc13)CCCC2,0,-2,-8,-18,5
COc1ccc(-c2nc3ccccc3c(=O)[nH]2)cc1,1,7,-1,6,3
COc1ccc(NC(=O)c2cc(-c3cc(Cl)ccc3O)n[nH]2)c(OC)c1,0,42*,20,-9,-24
O=C(C1CCC(=O)N(C2CC2)C1)N1CCC(Oc2cccc(C(F)(F)F)c2)CC1 (stereo not given),6,x,x,-14,x
COc1ccccc1Cc1c(-c2ccc(C)cc2)nc2ccc(C)cn12,1,x,x,-23,x
